# Laboratory results reported in ChEMBL document CHEMBL4428028, “Novel Combretastatin-2-aminoimidazole Analogues as Potent Tubulin Assembly Inhibitors: Exploration of Unique Pharmacophoric Impact of Bridging Skeleton and Aryl Moiety” (J Med Chem, 2016).
# Activity calls are given as the source filed them. The rule behind the calls is not given here.
# Assays:
# MCF7 [1] = assay: Antiproliferative activity against human MCF7 cells incubated for 48 hrs by sulforhodamine B assay; assay type: functional, cell-based; conditions: MCF7, 48 h
# How it was run: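 MCF-7 cells (1 × 10⁵ cells/mL) attached 24 h in MEM with 10% FBS, 37 °C, 5% CO2. Exposed to serial dilutions, DMSO final <0.1%, for 48 h. TCA (50%) fixation, sulforhodamine B staining, IC50 determined. Three independent sets.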
# HeLa = assay: Antiproliferative activity against human HeLa cells incubated for 24 hrs by sulforhodamine B assay; assay type: functional, cell-based
# How it was run: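 HeLa cells (1 × 10⁵ cells/mL) attached 24 h in MEM with 10% FBS, 37 °C, 5% CO2. Then treated with serial dilutions, DMSO final <0.1%, for 24 h. Fixed with 50% TCA, sulforhodamine B read-out, IC50 derived. Three independent experiments.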
# MDA-MB-231 [2] = assay: Antiproliferative activity against human MDA-MB-231 cells incubated for 24 hrs by sulforhodamine B assay; assay type: functional, cell-based; conditions: MDA-MB-231, 24 h
# How it was run: (§1)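 Cells grown in DMEM with 2.2 g/L sodium bicarbonate, 10% FBS and antibiotic–antimycotic at 37 °C under 5% CO2. Compounds were dissolved in DMSO and diluted in medium (final DMSO <0.1%). Cells were exposed to a concentration series for 24 h, fixed with 50% TCA and stained with sulforhodamine B. IC50 was derived from three independent experiments.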
# EMT6 = assay: Antiproliferative activity against drug resistant mouse EMT6/AR1 cells incubated for 24 hrs by sulforhodamine B assay; assay type: functional, cell-based; conditions: EMT6, 24 h; how it was run: as §1
# Huh-7 = assay: Antiproliferative activity against human HuH7 cells incubated for 24 hrs by sulforhodamine B assay; assay type: functional, cell-based; conditions: Huh-7, 24 h; how it was run: as §1
# MCF7 [3] = assay: Induction of cell cycle arrest in human MCF7 cells assessed as accumulation at G1 phase at 5 nM incubated for 24 hrs by propidium iodide staining based flow cytometry (reference value: 49%); assay type: functional
# MCF7 [4] = assay: Induction of cell cycle arrest in human MCF7 cells assessed as accumulation at G1 phase at 10 nM incubated for 24 hrs by propidium iodide staining based flow cytometry (reference value: 49%); assay type: functional
# MCF7 [5] = assay: Induction of cell cycle arrest in human MCF7 cells assessed as accumulation at G1 phase at 50 nM incubated for 24 hrs by propidium iodide staining based flow cytometry (reference value: 49%); assay type: functional
# MCF7 [6] = assay: Induction of cell cycle arrest in human MCF7 cells assessed as accumulation at S phase at 5 nM incubated for 24 hrs by propidium iodide staining based flow cytometry (reference value: 35%); assay type: functional
# MCF7 [7] = assay: Induction of cell cycle arrest in human MCF7 cells assessed as accumulation at S phase at 10 nM incubated for 24 hrs by propidium iodide staining based flow cytometry (reference value: 35%); assay type: functional
# MCF7 [8] = assay: Induction of cell cycle arrest in human MCF7 cells assessed as accumulation at S phase at 50 nM incubated for 24 hrs by propidium iodide staining based flow cytometry (reference value: 35%); assay type: functional
# MCF7 [9] = assay: Induction of cell cycle arrest in human MCF7 cells assessed as accumulation at G2/M phase at 5 nM incubated for 24 hrs by propidium iodide staining based flow cytometry (reference value: 16%); assay type: functional
# MCF7 [10] = assay: Induction of cell cycle arrest in human MCF7 cells assessed as accumulation at G2/M phase at 10 nM incubated for 24 hrs by propidium iodide staining based flow cytometry (reference value: 16%); assay type: functional
# MCF7 [11] = assay: Induction of cell cycle arrest in human MCF7 cells assessed as accumulation at G2/M phase at 50 nM incubated for 24 hrs by propidium iodide staining based flow cytometry (reference value: 16%); assay type: functional
# MDA-MB-231 [12] = assay: Inhibition of cell migration of human MDA-MB-231 cells at 50 nM by wound closure assay; assay type: functional
# How it was run: (§2)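 MDA-MB-231 cells grown to 90% confluency in 35 mm dishes and scratched with a microtip. Incubated without or with compound. Wound closure imaged at 0, 4 and 18 h and expressed as percent closure.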
# MDA-MB-231 [13] = assay: Inhibition of cell migration of human MDA-MB-231 cells at 150 nM by wound closure assay; assay type: functional; how it was run: as §2
# [14] = Inhibition of goat brain tubulin assembly incubated for 10 mins by spectrophotometry; set-up: species or system Ovis aries
# How it was run: (§3)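 Goat brain tubulin (12 μM; glutamate-purified, >97% pure) held 10 min on ice with compound in 25 mM PIPES, 1 mM EGTA, 3 mM MgCl2, 1 M glutamate. Then 1 mM GTP added. Assembly followed at 350 nm, 37 °C, for 20 min. Three independent experiments.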
# [15] = Binding affinity to goat brain tubulin assessed as reduction in binding of 5-(Quinolin-3-yl)-4-(3,4,5-trimethoxyphenyl)-1H-imidazol-2-amine to tubulin incubated for 15 mins by fluorescence based assay; set-up: species or system Ovis aries
# How it was run: (§4)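 Goat brain tubulin (3 μM) was preincubated with competitor (1–20 μM) in 25 mM PIPES, pH 6.8, for 15 min at 25 °C. The 2-aminoimidazole probe (6 μM) was then added for 15 min at 25 °C. Emission was recorded at 420–520 nm with excitation at 350 nm. Ki was calculated as EC50/(1 + L/Kd). Three sets were run.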
# Tubulin (Homo sapiens) [16] = molecular target: T1, Tubulin (Homo sapiens) (UniProt P68371+Q9H4B7+P0DPH7+P68366+Q13509+Q71U36+P04350+Q3ZCM7+P07437+P68363+Q9BQE3+Q6PEY2+Q13885+Q9BVA1+Q9BUF5); assay: Induction of interphase microtubule network depolymerization in human MCF7 cells at 5 nM incubated for 24 hrs by immunostaining method; assay type: cell-based
# Tubulin (Homo sapiens) [17] = molecular target: T1, Tubulin (Homo sapiens); assay: Induction of interphase microtubule network depolymerization in human MCF7 cells at 10 nM incubated for 24 hrs by immunostaining method; assay type: cell-based
# MCF7 [18] = assay: Induction of mitotic spindle disturbance in human MCF7 cells assessed as monopolar spindle formation at 5 and 10 nM incubated for 24 hrs by immunostaining; assay type: functional, cell-based
# MCF7 [19] = assay: Induction of mitosis block in human MCF7 cells assessed as phospho-histone H3 (Ser10) staining positive cells level at 5 nM incubated for 24 hrs by immunostaining (reference value: 8 +/- 1%); assay type: functional
# MCF7 [20] = assay: Induction of mitosis block in human MCF7 cells at 5 and 10 uM incubated for 24 hrs by immunostaining; assay type: functional, cell-based
# MCF7 [21] = assay: Induction of mitosis block in human MCF7 cells assessed as phospho-histone H3 (Ser10) staining positive cells level at 10 nM incubated for 24 hrs by immunostaining (reference value: 8 +/- 1%); assay type: functional
# [22] = (§5) Binding affinity to goat brain tubulin incubated for 10 mins by tryptophan fluorescence quenching based assay; set-up: species or system Ovis aries
# How it was run: (§6)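 Goat brain tubulin (2 μM), purified with 1 M glutamate, incubated 10 min at 25 °C with compound (1–20 μM) in 25 mM PIPES, pH 6.8. Tryptophan fluorescence read with excitation 295 nm. Kd obtained by fitting ΔF = ΔFmax·L/(Kd + L). Four independent sets.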
# Ovis aries [23] = species: Ovis aries; assay: as §5; how it was run: as §6
# Ovis aries [24] = species: Ovis aries; assay: Binding affinity to goat brain tubulin at 5 and 10 uM incubated for 10 mins by fluorescence based assay
# How it was run: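 Goat brain tubulin (2 μM) incubated 10 min at 25 °C with compound (5 and 10 μM) in 25 mM PIPES, pH 6.8. Ligand fluorescence spectra recorded at 420–520 nm, excitation 350 nm. Done three times.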
# Ovis aries [25] = species: Ovis aries; assay: Binding affinity to goat brain tubulin incubated for 15 mins in presence of podophyllotoxin by fluorescence based assay; how it was run: as §4
# Ovis aries [26] = species: Ovis aries; assay: Binding affinity to goat brain tubulin incubated for 15 mins in presence of CA-4 by fluorescence based assay
# How it was run: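 Tubulin (3 μM) preincubated with CA-4 (1–20 μM) in 25 mM PIPES, pH 6.8, 15 min at 25 °C. Then 6 μM compound added for another 15 min at 25 °C. Spectra 420–520 nm taken with excitation 350 nm. Ki from Ki = EC50/(1 + L/Kd). Three sets.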
# Ovis aries [27] = species: Ovis aries; assay: Binding affinity to goat brain tubulin at 10 uM pre-incubated for 30 mins before 50 uM CA-4 exposure for 30 mins by fluorescence based assay
# How it was run: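 Tubulin first incubated 30 min with test compound, then 30 min without or with 50 μM CA-4 or 50 μM podophyllotoxin. Read-out is fluorescence of the tubulin–compound complex.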
# Ovis aries [28] = species: Ovis aries; assay: Binding affinity to goat brain tubulin at 10 uM pre-incubated for 30 mins before 50 uM podophyllotoxin exposure for 30 mins by fluorescence based assay
# How it was run: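 Displacement assay: tubulin was first incubated with the 2-aminoimidazole ligand for 30 min. It was then incubated without or with 50 μM podophyllotoxin or 50 μM CA-4 for a further 30 min. The read-out was the drop in fluorescence of the tubulin–ligand complex.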
# Ovis aries [29] = species: Ovis aries; assay: Binding affinity to goat brain tubulin at 6 uM incubated for 10 mins after 10 mins incubation with 10 and 30 uM vinblastine by fluorescence based assay
# Ovis aries [30] = species: Ovis aries; assay: Binding affinity to goat brain tubulin at 6 uM […] with 10 and 30 uM paclitaxel by fluorescence based assay
# Ovis aries [31] = species: Ovis aries; assay: Inhibition of goat brain tubulin assembly at 20 uM incubated for 10 mins by spectrophotometry; how it was run: as §3
smiles,measurement,setting,value
COc1ccc(/C=C\c2cc(OC)c(OC)c(OC)c2)cc1O [COMBRETASTATIN A4],IC50,MCF7 [1],0.018 µM
same,IC50,HeLa,0.025 µM
same,IC50,MDA-MB-231 [2],0.331 µM
same,IC50,EMT6,0.495 µM
same,IC50,Huh-7,0.43 µM
same,Activity,MCF7 [3],51%
same,Activity,MCF7 [4],41%
same,Activity,MCF7 [5],14%
same,Activity,MCF7 [6],23%
same,Activity,MCF7 [7],16%
same,Activity,MCF7 [8],23%
same,Activity,MCF7 [9],26%
same,Activity,MCF7 [10],43%
same,Activity,MCF7 [11],63%
same,inhibition at 0.05 µM,MDA-MB-231 [12],8%
same,inhibition at 0.15 µM,MDA-MB-231 [13],52%
same,IC50,[14],1.7 µM
same,Kd,[15],0.68 µM
COc1cc(-c2nc(N)[nH]c2-c2ccc(Cl)cc2)cc(OC)c1OC,IC50,MCF7 [1],8 µM
same,IC50,HeLa,3 µM
COc1cc(-c2nc(N)[nH]c2-c2cnc3ccccc3c2)cc(OC)c1OC,IC50,MCF7 [1],0.003 µM
same,IC50,HeLa,0.01 µM
same,IC50,MDA-MB-231 [2],0.096 µM
same,IC50,EMT6,0.35 µM
same,IC50,Huh-7,0.335 µM
same,Activity,Tubulin (Homo sapiens) [16],Active
same,Activity,Tubulin (Homo sapiens) [17],Active
same,Activity,MCF7 [18],Active
same,Activity,MCF7 [19],15%
same,Activity,MCF7 [20],Active
same,Activity,MCF7 [21],26%
same,Activity,MCF7 [3],34%
same,Activity,MCF7 [4],16%
same,Activity,MCF7 [6],25%
same,Activity,MCF7 [7],10%
same,Activity,MCF7 [9],40%
same,Activity,MCF7 [10],74%
same,inhibition at 0.05 µM,MDA-MB-231 [12],56%
same,IC50,[14],1.6 µM
same,inhibition,[14]; Ovis aries,Dose-dependent effect
same,Kd,[22],1.9 µM
same,Activity,Ovis aries [23],Dose-dependent effect
same,Activity,Ovis aries [24],Active
same,Activity,Ovis aries [25],inactive
same,Activity,Ovis aries [26],inactive
same,Activity,Ovis aries [27],inactive
same,Activity,Ovis aries [28],inactive
same,Activity,Ovis aries [29],Active
same,Activity,Ovis aries [30],Active
Nc1nc(-c2ccccc2)c(-c2ccccc2)[nH]1,IC50,MCF7 [1],0.187 µM
same,IC50,HeLa,0.197 µM
same,inhibition,Ovis aries [31],inactive
COc1cc([C@@H]2c3cc4c(cc3[C@H](O)[C@H]3COC(=O)[C@H]23)OCO4)cc(OC)c1OC [PODOFILOX],Kd,[15],0.3 µM
COc1cc(-c2nc(N)[nH]c2-c2ccccc2)cc(OC)c1OC,IC50,MCF7 [1],27 µM
same,IC50,HeLa,34 µM
COc1cc(-c2nc(N)[nH]c2-c2cccnc2)cc(OC)c1OC,IC50,MCF7 [1],13 µM
same,IC50,HeLa,4 µM
COc1cc(-c2nc(N)[nH]c2-c2ccc(N)nc2)cc(OC)c1OC,IC50,MCF7 [1],21 µM
same,IC50,HeLa,18 µM
COc1ccc(-c2[nH]c(N)nc2-c2cc(OC)c(OC)c(OC)c2)cc1OC,IC50,MCF7 [1],0.071 µM
same,IC50,HeLa,0.068 µM
same,IC50,[14],11 µM
